In ChEMBL document CHEMBL1811752, “Synthesis and pharmacological characterization of bicyclic triple reuptake inhibitor 3-aryl octahydrocyclopenta[c]pyrrole analogues” (J Med Chem, 2011):

Experiments:
Cytochrome P450 2D6 = Cytochrome P450 2D6 (Homo sapiens, UniProt P10635); test: Inhibition of CYP2D6 in human liver microsomes by LC-MS/MS analysis; assay type: ADME, Microsome
Procedure, shortened: (§1)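 Human liver microsomes incubated with isoform-specific substrates and compound, typically 0.1–25 μM. Metabolite formation read by LC-MS/MS, […]. IC50 calculated from the decrease in metabolite formation relative to vehicle control.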

[1] = biological target: Sodium-dependent noradrenaline transporter (Homo sapiens, UniProt P23975); test: Inhibition of norepinephrine reuptake at NET expressed in MDCK cells; assay type: cell-based
Sequence of Sodium-dependent noradrenaline transporter (P23975 whole entry): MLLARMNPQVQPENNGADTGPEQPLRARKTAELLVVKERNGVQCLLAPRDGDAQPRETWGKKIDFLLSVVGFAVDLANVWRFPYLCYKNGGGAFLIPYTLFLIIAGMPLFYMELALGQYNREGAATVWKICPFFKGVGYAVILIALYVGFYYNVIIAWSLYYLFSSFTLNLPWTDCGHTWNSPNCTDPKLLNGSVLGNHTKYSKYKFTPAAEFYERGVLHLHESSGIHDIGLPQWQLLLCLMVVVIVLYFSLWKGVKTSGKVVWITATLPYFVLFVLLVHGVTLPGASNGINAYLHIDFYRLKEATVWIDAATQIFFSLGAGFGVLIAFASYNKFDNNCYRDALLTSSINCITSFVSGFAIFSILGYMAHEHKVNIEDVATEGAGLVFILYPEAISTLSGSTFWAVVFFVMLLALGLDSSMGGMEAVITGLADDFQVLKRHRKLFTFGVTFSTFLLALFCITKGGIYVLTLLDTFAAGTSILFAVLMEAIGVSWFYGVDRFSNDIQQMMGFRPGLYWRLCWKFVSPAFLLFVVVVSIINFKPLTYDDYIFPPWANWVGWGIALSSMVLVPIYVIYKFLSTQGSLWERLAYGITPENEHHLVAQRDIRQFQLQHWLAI

[2] = biological target: Voltage-gated inwardly rectifying potassium channel KCNH2 (Homo sapiens, UniProt Q12809); test: Inhibition of human ERG expressed in CHO cells by high throughput single cell planar patch clamp method; assay type: cell-based
Sequence of Voltage-gated inwardly rectifying potassium channel KCNH2 (Q12809 whole entry): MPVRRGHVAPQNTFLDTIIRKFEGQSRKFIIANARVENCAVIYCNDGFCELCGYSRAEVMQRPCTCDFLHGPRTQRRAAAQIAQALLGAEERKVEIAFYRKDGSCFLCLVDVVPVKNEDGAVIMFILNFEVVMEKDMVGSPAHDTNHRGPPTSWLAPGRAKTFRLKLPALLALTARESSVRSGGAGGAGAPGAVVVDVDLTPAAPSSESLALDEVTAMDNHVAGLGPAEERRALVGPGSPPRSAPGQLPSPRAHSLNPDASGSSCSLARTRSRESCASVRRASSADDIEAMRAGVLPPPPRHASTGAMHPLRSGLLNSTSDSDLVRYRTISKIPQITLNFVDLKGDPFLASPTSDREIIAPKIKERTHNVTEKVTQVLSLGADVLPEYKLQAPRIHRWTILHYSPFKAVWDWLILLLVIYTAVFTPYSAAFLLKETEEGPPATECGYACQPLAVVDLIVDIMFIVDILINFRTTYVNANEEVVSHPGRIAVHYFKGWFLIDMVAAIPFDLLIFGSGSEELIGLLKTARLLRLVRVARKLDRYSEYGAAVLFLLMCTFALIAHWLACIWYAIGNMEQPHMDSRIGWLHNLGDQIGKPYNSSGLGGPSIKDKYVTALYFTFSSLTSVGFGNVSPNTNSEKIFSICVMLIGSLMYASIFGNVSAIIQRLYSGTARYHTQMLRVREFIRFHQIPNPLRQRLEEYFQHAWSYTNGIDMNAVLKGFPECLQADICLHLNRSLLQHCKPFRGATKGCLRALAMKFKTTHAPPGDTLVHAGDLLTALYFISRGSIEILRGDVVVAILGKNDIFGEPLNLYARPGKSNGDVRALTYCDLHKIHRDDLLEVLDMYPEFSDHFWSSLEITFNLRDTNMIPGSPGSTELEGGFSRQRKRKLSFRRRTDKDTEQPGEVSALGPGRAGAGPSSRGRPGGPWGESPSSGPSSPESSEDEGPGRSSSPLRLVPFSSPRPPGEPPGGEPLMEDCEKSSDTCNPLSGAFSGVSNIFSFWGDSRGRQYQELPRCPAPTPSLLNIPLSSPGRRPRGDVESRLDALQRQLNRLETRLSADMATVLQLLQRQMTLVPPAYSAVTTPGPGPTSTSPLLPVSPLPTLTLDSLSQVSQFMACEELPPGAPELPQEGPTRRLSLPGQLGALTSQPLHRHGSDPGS

[3] = biological target: Sodium-dependent serotonin transporter (Homo sapiens, UniProt P31645); test: Inhibition of serotonin reuptake at SERT expressed in HEK293 cells; assay type: cell-based
Sequence of Sodium-dependent serotonin transporter (P31645 whole entry): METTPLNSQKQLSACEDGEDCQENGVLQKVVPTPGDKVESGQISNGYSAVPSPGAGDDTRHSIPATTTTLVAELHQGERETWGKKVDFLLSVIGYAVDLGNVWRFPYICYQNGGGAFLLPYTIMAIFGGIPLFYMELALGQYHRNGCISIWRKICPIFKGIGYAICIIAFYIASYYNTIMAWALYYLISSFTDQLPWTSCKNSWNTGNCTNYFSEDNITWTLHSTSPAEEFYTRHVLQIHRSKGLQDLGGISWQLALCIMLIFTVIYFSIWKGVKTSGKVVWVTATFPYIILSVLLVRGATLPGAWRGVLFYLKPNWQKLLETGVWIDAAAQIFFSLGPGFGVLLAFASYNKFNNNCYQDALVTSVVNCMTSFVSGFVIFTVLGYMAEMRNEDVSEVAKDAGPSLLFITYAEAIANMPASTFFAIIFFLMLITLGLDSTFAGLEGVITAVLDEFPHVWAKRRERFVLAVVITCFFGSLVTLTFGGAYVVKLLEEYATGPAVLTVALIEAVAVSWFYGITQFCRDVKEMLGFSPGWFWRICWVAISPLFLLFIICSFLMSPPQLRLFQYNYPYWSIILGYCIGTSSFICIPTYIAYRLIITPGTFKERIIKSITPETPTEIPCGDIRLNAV

[4] = Half life in human liver microsomes at 3 uM by LC-MS/MS analysis; assay type: ADME, Microsome
Procedure, shortened: (§2)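 Human or mouse liver microsomes (0.5 mg/mL) incubated with 3 μM compound at 37 °C. Reaction started with NADPH and stopped with methanol containing internal standard. Loss of compound followed over 45 min by LC-MS/MS. Peak area ratio to internal standard plotted against time and the slope of the line taken.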

Cytochrome P450 2C9 = Cytochrome P450 2C9 (Homo sapiens, UniProt P11712); test: Inhibition of CYP2C9 in human liver microsomes by LC-MS/MS analysis; assay type: ADME, Microsome; procedure, shortened: as §1
Sequence of Cytochrome P450 2C9 (P11712 whole entry): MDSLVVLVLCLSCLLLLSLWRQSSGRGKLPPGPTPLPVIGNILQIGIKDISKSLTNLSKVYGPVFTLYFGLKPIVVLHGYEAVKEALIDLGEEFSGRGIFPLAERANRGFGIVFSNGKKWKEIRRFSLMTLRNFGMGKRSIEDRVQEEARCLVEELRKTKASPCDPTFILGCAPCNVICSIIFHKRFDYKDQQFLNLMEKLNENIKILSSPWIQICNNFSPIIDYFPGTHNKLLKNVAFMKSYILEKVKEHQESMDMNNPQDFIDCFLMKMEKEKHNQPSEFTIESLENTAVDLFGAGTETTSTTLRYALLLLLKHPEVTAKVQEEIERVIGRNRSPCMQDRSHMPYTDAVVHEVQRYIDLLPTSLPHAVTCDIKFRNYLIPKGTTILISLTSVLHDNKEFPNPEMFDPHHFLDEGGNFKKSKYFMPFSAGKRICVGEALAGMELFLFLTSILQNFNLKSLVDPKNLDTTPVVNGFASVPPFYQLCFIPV

[5] = Half life in mouse liver microsomes at 3 uM by LC-MS/MS analysis; assay type: ADME, Microsome; procedure, shortened: as §2
Cytochrome P450 2C19 = Cytochrome P450 2C19 (Homo sapiens, UniProt P33261); test: Inhibition of CYP2C19 in human liver microsomes by LC-MS/MS analysis; assay type: ADME, Microsome; procedure, shortened: as §1
Sequence of Cytochrome P450 2C19 (P33261 whole entry): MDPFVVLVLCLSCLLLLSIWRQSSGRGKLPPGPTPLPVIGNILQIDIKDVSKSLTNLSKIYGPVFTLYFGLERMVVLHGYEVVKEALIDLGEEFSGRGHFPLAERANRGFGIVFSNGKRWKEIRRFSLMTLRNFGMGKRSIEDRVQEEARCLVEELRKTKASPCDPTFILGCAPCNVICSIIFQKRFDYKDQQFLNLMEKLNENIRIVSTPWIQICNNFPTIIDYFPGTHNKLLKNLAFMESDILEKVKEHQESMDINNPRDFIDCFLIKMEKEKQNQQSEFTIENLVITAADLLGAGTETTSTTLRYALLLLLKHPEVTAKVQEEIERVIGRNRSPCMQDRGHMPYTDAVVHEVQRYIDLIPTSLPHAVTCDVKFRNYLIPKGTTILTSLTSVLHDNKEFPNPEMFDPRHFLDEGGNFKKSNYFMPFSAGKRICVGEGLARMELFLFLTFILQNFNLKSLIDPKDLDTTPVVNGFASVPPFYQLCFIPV

[6] = biological target: Sodium-dependent dopamine transporter (Homo sapiens, UniProt Q01959); test: Inhibition of dopamine reuptake at DAT expressed in CHO-K1 cells; assay type: cell-based
Sequence of Sodium-dependent dopamine transporter (Q01959 whole entry): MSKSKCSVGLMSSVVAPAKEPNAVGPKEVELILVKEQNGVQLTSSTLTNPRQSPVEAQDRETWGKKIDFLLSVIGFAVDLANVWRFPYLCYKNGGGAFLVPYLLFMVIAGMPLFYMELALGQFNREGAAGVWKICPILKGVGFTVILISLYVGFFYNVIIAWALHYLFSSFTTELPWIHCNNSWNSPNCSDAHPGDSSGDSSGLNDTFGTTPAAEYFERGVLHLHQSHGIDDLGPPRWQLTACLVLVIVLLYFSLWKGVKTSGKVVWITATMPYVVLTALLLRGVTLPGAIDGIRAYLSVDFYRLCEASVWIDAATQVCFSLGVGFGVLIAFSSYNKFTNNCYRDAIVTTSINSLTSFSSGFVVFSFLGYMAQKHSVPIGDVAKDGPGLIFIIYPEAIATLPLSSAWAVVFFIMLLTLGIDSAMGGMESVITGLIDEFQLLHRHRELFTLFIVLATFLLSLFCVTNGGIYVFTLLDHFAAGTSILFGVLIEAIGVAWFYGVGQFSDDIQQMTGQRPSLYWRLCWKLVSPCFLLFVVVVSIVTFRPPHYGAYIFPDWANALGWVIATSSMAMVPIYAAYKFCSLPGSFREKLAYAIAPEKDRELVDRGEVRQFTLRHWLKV

CYP1A = biological target: T1, CYP1A (Homo sapiens, UniProt P04798+P05177); test: Inhibition of CYP1A in human liver microsomes by LC-MS/MS analysis; assay type: ADME, Microsome; procedure, shortened: as §1
T1 sequence (P04798 whole entry): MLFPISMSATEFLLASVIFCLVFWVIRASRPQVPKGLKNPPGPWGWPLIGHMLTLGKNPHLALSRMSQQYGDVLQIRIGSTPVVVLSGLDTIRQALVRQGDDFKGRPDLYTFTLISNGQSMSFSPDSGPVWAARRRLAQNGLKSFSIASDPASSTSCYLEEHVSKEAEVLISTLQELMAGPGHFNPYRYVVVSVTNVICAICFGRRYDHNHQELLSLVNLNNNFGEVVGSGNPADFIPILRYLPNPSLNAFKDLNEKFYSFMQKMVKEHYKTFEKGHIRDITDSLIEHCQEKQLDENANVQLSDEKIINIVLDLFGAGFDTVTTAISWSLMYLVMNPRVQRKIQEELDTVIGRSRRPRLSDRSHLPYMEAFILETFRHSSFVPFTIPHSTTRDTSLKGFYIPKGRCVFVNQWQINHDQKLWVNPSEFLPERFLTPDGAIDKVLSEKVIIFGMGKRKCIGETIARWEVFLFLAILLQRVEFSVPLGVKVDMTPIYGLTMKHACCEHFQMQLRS
T1 sequence (P05177 whole entry): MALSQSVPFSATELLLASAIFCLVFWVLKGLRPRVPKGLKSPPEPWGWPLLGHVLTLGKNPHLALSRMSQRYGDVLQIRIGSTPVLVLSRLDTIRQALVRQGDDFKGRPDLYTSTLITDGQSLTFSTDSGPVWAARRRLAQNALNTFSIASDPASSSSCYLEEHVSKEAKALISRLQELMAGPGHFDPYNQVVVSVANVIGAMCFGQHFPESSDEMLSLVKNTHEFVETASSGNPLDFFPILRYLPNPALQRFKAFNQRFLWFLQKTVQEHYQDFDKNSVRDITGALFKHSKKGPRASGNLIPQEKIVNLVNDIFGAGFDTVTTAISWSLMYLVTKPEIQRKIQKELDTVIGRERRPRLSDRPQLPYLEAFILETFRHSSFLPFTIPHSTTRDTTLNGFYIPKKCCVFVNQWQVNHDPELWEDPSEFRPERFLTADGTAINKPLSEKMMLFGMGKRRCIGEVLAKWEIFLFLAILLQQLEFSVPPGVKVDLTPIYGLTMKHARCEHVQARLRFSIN

Cytochrome P450 3A4 = Cytochrome P450 3A4 (Homo sapiens, UniProt P08684); test: Inhibition of CYP3A4 in human liver microsomes by LC-MS/MS analysis; assay type: ADME, Microsome; procedure, shortened: as §1
Sequence of Cytochrome P450 3A4 (P08684 whole entry): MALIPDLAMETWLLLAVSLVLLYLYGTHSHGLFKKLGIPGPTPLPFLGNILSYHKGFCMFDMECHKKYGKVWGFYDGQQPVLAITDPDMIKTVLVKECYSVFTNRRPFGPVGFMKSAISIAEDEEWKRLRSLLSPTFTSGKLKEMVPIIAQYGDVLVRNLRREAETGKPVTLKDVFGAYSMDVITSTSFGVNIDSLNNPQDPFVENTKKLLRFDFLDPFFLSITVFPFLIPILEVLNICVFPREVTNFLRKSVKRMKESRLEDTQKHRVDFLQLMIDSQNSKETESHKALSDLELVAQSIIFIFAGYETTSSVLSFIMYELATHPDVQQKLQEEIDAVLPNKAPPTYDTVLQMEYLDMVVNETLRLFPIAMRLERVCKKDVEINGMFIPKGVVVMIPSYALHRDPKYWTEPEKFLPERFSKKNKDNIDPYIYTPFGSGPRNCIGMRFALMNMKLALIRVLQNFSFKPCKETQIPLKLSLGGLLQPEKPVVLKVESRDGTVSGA

Brain [7] = test: Drug level in mouse brain assessed as (3aS,6aR)-3a-(3,4-dichlorophenyl)octahydrocyclopenta[c]pyrrole level at 3 mg/kg, po; assay type: ADME, organism-based; set-up: dose 3 mg/kg, route oral; settings: in vivo
Procedure, shortened: (§3)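 Male mice dosed orally at 3, 10 or 30 mg/kg in 5% transcutol/saline, 60 min before the tail suspension test. Terminal whole brain (ng/g) and plasma (ng/mL) samples taken from the test animals. Brain/plasma ratio derived from these levels.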

Mus musculus [8] = test: Antidepressant activity in mouse assessed as reduction of immobility time at 100 mg/kg, po after 60 mins by tail suspension test relative to control; assay type: functional; set-up: scale not given: the % may be the effect or the level left
Procedure, shortened: (§4)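 Mouse tail suspension test, male mice (10–12 per group, blind). Single oral dose in 5% transcutol in saline, 60 min pretreatment. Immobility recorded automatically for 5 min. Compared with vehicle group. Desipramine 100 mg/kg PO used as reference. One-way ANOVA with Dunnett's post test, p < 0.05.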

Brain [9] = test: Drug level in mouse brain at 3 mg/kg, po; assay type: ADME, organism-based; set-up: dose 3 mg/kg, route oral; settings: in vivo; procedure, shortened: as §3
Brain [10] = test: Drug level in mouse brain at 10 mg/kg, po; assay type: ADME, organism-based; set-up: dose 10 mg/kg, route oral; settings: in vivo; procedure, shortened: as §3
Plasma [11] = test: Plasma concentration in mouse assessed as (3aS,6aR)-3a-(3,4-dichlorophenyl)octahydrocyclopenta[c]pyrrole level at 30 mg/kg, po; assay type: ADME, organism-based; set-up: dose 30 mg/kg, route oral; settings: in vivo; procedure, shortened: as §3
[12] = Ratio of drug level in brain to plasma in po dosed mouse; assay type: ADME, organism-based; settings: brain and plasma, read-out: BPR; procedure, shortened: as §3
Plasma [13] = test: Plasma concentration in mouse at 30 mg/kg, po; assay type: ADME, organism-based; set-up: dose 30 mg/kg, route oral; settings: in vivo; procedure, shortened: as §3
Plasma [14] = test: Plasma concentration in mouse assessed as (3aS,6aR)-3a-(3,4-dichlorophenyl)octahydrocyclopenta[c]pyrrole level at 3 mg/kg, po; assay type: ADME, organism-based; set-up: dose 3 mg/kg, route oral; settings: in vivo; procedure, shortened: as §3
Brain [15] = test: Drug level in mouse brain assessed as (3aS,6aR)-3a-(3,4-dichlorophenyl)octahydrocyclopenta[c]pyrrole level at 10 mg/kg, po; assay type: ADME, organism-based; set-up: dose 10 mg/kg, route oral; settings: in vivo; procedure, shortened: as §3
Brain [16] = test: Drug level in mouse brain assessed as (3aS,6aR)-3a-(3,4-dichlorophenyl)octahydrocyclopenta[c]pyrrole level at 30 mg/kg, po; assay type: ADME, organism-based; set-up: dose 30 mg/kg, route oral; settings: in vivo; procedure, shortened: as §3
Plasma [17] = test: Plasma concentration in mouse assessed as (3aS,6aR)-3a-(3,4-dichlorophenyl)octahydrocyclopenta[c]pyrrole level at 10 mg/kg, po; assay type: ADME, organism-based; set-up: dose 10 mg/kg, route oral; settings: in vivo; procedure, shortened: as §3
Mus musculus [18] = test: Antidepressant activity in po dosed mouse assessed as reduction of immobility time after 60 mins by tail suspension test; assay type: functional, organism-based; procedure, shortened: as §4
Brain [19] = test: Drug level in mouse brain at 30 mg/kg, po; assay type: ADME, organism-based; set-up: dose 30 mg/kg, route oral; settings: in vivo; procedure, shortened: as §3
Mus musculus [20] = test: Antidepressant activity in mouse assessed as reduction of immobility time at 10 mg/kg, po after 60 mins by tail suspension test relative to control; assay type: functional; set-up: scale not given: the % may be the effect or the level left; procedure, shortened: as §4
Plasma [21] = test: Plasma concentration in mouse at 3 mg/kg, po; assay type: ADME, organism-based; set-up: dose 3 mg/kg, route oral; settings: in vivo; procedure, shortened: as §3
Plasma [22] = test: Plasma concentration in mouse at 10 mg/kg, po; assay type: ADME, organism-based; set-up: dose 10 mg/kg, route oral; settings: in vivo; procedure, shortened: as §3
Mus musculus [23] = test: Antidepressant activity in mouse assessed as reduction of immobility time at 30 mg/kg, po after 60 mins by tail suspension test relative to control; assay type: functional; set-up: scale not given: the % may be the effect or the level left; procedure, shortened: as §4

Sequence of Cytochrome P450 2D6 (P10635 whole entry, canonical isoform): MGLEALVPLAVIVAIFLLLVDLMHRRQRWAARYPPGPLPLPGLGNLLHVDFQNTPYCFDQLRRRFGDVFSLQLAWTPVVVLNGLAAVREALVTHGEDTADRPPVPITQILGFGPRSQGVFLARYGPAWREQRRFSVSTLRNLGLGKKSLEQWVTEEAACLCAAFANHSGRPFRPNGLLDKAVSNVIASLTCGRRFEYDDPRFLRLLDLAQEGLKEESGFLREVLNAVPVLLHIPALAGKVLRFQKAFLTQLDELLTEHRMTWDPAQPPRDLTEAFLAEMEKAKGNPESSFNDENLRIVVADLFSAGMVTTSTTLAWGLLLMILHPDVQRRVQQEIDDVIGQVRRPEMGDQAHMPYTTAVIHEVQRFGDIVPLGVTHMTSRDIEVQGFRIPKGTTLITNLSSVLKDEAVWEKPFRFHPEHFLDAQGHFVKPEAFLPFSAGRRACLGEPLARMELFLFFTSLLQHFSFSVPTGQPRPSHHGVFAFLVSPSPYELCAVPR

SMILES	IC50 (Cytochrome P450 2D6)	IC50 [1]	IC50 [2]	IC50 [3]	half-life at 3 µM [4]	IC50 (Cytochrome P450 2C9)	half-life at 3 µM [5]	IC50 (Cytochrome P450 2C19)	IC50 [6]	IC50 (CYP1A)	IC50 (Cytochrome P450 3A4)	also measured
Clc1ccc([C@]23CCC[C@H]2CNC3)cc1Cl (single isomer, unassigned)	2470 nM	209 nM	6400 nM	501 nM	22 min	4010 nM	56 min	1900 nM	141 nM	530 nM	9170 nM	
CN1C[C@@H]2CCCC[C@]2(c2ccc(Cl)c(Cl)c2)C1	8000 nM	141 nM	2320 nM	107 nM	62 min	> 25000 nM	35 min	> 25000 nM	14.1 nM	3000 nM	5280 nM	
CN1C[C@H]2CCC[C@@]2(c2ccc(Cl)c(Cl)c2)C1	5210 nM	22.4 nM		3.63 nM	37 min	> 25000 nM	27 min	7220 nM	148 nM	> 25000 nM	> 25000 nM	Drug uptake (Brain [7]): 1531 ng/g; Activity (Mus musculus [8]): 26%; Drug uptake (Brain [9]): 34 ng/g; Drug uptake (Brain [10]): 113 ng/g; Cp (Plasma [11]): 537 ng/mL; Kp [12]: 2; Cp (Plasma [13]): 30 ng/mL; Cp (Plasma [14]): 69 ng/mL; Drug uptake (Brain [15]): 4762 ng/g; Drug uptake (Brain [16]): 11433 ng/g; Cp (Plasma [17]): 211 ng/mL; Activity (Mus musculus [18]): Dose-dependent effect; Drug uptake (Brain [19]): 507 ng/g; Activity (Mus musculus [20]): 25%; Cp (Plasma [21]): 2 ng/mL; Cp (Plasma [22]): 7 ng/mL; Activity (Mus musculus [23]): 31%
